Screening data: PubChem, several laboratories
M1 ag = M1 muscarinic receptor agonists, primary screen, CHO-M1 cells, Fluo-4 calcium, agonist mode; Fluo-4 calcium fluorescence; hits give high values; B-score at 10 µM; hit rate 3% among 64,000;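 active means fluorescence rise, raw or as B-score row- and column-corrected plate score, outside the 99.7% band of its plate's samples, either direction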
Cdc25B inh = inhibitors of Cdc25B phosphatase catalytic domain, primary screen, biochemical, OMFP fluorescence; M-phase inducer phosphatase 2 (Homo sapiens), P30305; hit rate 0.1% among 65,000; inhibition, %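 (compounds tested at 10 µM final in the well)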; recombinant Cdc25B, OMFP fluorescence Ex485/Em525; in the data active means inhibition above about 50%
Target sequence (P30305 whole entry, looked up, the tested form may be a part): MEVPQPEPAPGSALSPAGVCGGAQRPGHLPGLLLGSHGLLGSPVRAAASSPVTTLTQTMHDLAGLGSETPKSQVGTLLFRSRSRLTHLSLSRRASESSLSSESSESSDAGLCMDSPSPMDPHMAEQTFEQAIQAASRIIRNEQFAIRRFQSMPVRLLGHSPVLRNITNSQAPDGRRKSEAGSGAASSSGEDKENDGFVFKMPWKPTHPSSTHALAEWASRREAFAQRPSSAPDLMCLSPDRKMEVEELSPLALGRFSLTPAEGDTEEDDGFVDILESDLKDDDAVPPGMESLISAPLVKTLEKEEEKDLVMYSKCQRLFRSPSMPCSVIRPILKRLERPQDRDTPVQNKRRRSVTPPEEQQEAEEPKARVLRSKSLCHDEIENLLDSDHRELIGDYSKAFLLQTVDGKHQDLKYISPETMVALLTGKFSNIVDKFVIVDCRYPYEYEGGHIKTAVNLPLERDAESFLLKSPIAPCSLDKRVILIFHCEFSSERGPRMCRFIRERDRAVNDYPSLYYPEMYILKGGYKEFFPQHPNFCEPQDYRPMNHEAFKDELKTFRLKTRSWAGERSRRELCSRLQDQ
HEK293 NFkB inh = inhibitors of PMA/ionomycin-induced NF-kB reporter, primary screen, antigen receptor NF-kB inhibitor project, cell-based, HEK-293 luciferase reporter, luminescence; hit rate 0.21% among 62,000; AID 465, 2006; inhibition, % at 3 µM; HEK-293 NF-kB luciferase reporter;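 active means inhibition above the mean of all tested compounds plus 3 SD, cut at about 40% in these data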;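 further: 0% = stimulated DMSO wells and 100% = 10 µM reference inhibitor 5653914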
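System: NF-kB luciferase reporter HEK-293 cells | Replication: Single test | Control set: DMSO vs reference inhibitor | Evaluation: % inhibition | Schedule: 1 h pretreatment, 16 h stimulation, 37 °C | Probe or stimulus: PMA with ionomycin | Compound dosing: One dose, 3 µM | Detection: Luciferase luminescence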
DUSP1 inh = MKP-1 phosphatase inhibitors, primary screen, biochemical, in vitro. Dual specificity protein phosphatase 1 (Homo sapiens), P28562. recombinant MKP-1, OMFP hydrolysis fluorescence. inhibition, %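 (compounds tested at a single concentration somewhere between 10 and 100 µM)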. hit rate 0.15% among 65,000. AID 374, 2006;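 active means inhibition above about 50%, limit read from the data; inconclusive means inhibition over screen mean plus 3 SD, below that limit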;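 further: 0% = DMSO max control wells and 100% = wells with enzyme stopped by NaOH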
Her2 expr inh = inhibitors of Her2 protein expression, primary screen, SKBR-3 cells, AlphaScreen, 66K library | AID 645, 2007 | Receptor tyrosine-protein kinase erbB-2 (Homo sapiens), P04626 | SKBR-3 HER2 protein level, 18-24 h; hits give low values | HER2 level % of control, % at 10 µM | hit rate 0.69% among 65,000;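 active means HER2 level under 5% of the carrier-only control; inconclusive means no clear call, values can overlap the other calls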;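 further: 100% = DMSO carrier and 0% = 500 nM PU-H71 HSP90 inhibitor; lower value means stronger loss of Her2 protein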
M1 antagonist = antagonists of rat M1 muscarinic receptor; Muscarinic acetylcholine receptor M1 (Rattus norvegicus), P08482; CHO-M1 cells, Fluo-4 calcium, ACh EC80 antagonist mode; hits give low values; B-score at 10 µM; hit rate 3.4% among 64,000;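 active means calcium fluorescence response, raw or row-and-column corrected B-score, differing from the plate sample mean either way at a set confidence level, mostly lower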
M1 ag confirm = rat M1 muscarinic receptor agonists, confirmation, CHO-M1 cells, Fluo-4 calcium, duplicate retest. shares compounds with M1 ag. Fluo-4 calcium fluorescence, agonist mode; actives lie on both sides. fluorescence change (max-min) at 10 µM. hit rate 19% among 1,700. AID 1488, 2009;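 active means fluorescence change differs from the solvent-only DMSO control mean at a set confidence level in both duplicate runs; inconclusive means differs from solvent-only control mean in just one of two runs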;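 further: an EC20 dose of acetylcholine follows compound addition during the same imaging run; raw fluorescence intensity difference in instrument units with no normalization to controls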
M4 agonist ctr = agonist activity at rat M4 receptor, confirmation, counter-screen for M1 allosteric modulator project, cell-based, agonist mode; shares compounds with M1 ag; CHO M4/Gqi5 cells, Fluo-4 calcium fluorescence; actives lie on both sides; fluorescence change (max-min) at 10 µM; hit rate 9% among 1,700;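 active means fluorescence change differing from the plate's solvent-only control wells at 99.7% confidence in both duplicates, whether higher or lower; inconclusive means differs from solvent controls in only one of two duplicates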
* = called active by the depositor; ? = inconclusive; nt = no result given. Sampled rows, rich in hits. Any-hit rate of the full collection: about 6.8%.

SMILES | M1 ag | Cdc25B inh | HEK293 NFkB inh | DUSP1 inh | Her2 expr inh | M1 antagonist | M1 ag confirm | M4 agonist ctr
Cc1nnc(Sc2nc3c(c(=O)[nH]c(=O)n3C)n2Cc2ccccc2Cl)s1 | -0.038 | -9 | 14 | 5 | 94 | 0.67 | nt | nt
O=c1c2ccccc2c(/C=N/n2cnnc2)c(O)n1-c1ccccc1 | 9* | -6 | 7 | 7 | 76 | -0.021 | 149* | 123*
COc1ccc(NC(=O)c2[nH]c(C)c(C(C)=O)c2C)cc1Cl | 5.5* | -11 | 17 | 1 | 90 | -3.1* | -2.4 | -16
CCOC(=O)c1cnc(SCC(=O)c2ccccc2)nc1N | -0.9 | -6 | -25 | -2 | 92 | 0.35 | nt | nt
O=C(CN1CCOCC1)Nc1ccccc1-c1ccccc1 | -0.67 | 0 | -2 | 5 | 95 | -0.081 | nt | nt
COc1cc(NC(=O)c2cc(OC)c(OC)c(OC)c2)c(OC)cc1NC(=O)CN1CCCCC1 | 3.9* | -1 | 12 | -2 | 88 | -0.17 | ? | -47
Cn1c(=O)cc(SCC(=O)Nc2ccc3c(c2)OCO3)c2ccccc21 | 1.4 | -7 | 11 | 33 | 109 | 0.009 | nt | nt
COc1ccc(-c2noc(CCC(=O)NCCCN3CCC(C)CC3)n2)cc1 | -0.15 | -6 | 4 | 13 | 105 | -0.18 | nt | nt
COC(=O)c1ccccc1NC(=O)COC(=O)c1ccc(C)c(NC(=O)c2ccco2)c1 | 5.3* | -9 | 0 | 27 | 80 | -0.82 | -12 | ?
Cc1onc(-c2ccccc2Cl)c1C(=O)Nc1nnc(-c2ccc(F)cc2)s1 | -0.021 | -3 | 5 | 12 | 65 | 0.22 | nt | nt
COc1cccc(Nc2ncnc3c2cnn3C)c1 | 0.59 | -3 | -1 | 33 | 116 | 0.92 | nt | nt
CCOC(=O)N1CCN(C(=O)C(NC(=O)c2ccc(CC)cc2)C(C)C)CC1 (configuration not stated) | 1.2 | -3 | -3 | 11 | nt | -1 | nt | nt
O=C(NCC(=O)N(Cc1ccccc1)C(C(=O)NC1CCCC1)c1ccco1)c1ccco1 (configuration not stated) | 9.4* | 2 | -1 | -8 | 100 | -1.5 | -12 | -57
N#CC1=C(N)NC(SCC(=O)Nc2ccccc2)=C(C#N)C12CCCC2 | 2.9* | -2 | nt | 4 | 62 | -0.31 | 7.5 | -5.3
CCc1ccc(S(=O)(=O)NCc2cn3c(C)csc3n2)s1 | -3.1* | -46 | 13 | -2 | 57 | -1.6 | -7.5 | -27
COc1ccc(S(=O)(=O)Cc2ccc(C(=O)NCCc3ccc(S(N)(=O)=O)cc3)o2)cc1 | 3.8* | 1 | 14 | -14 | 91 | -0.61 | ? | -59
COc1nc(N(c2ccccc2)c2ccccc2)nc(-n2ccnc2)n1 | 3.4* | -7 | 18 | 17 | 138 | -1 | -11 | -28
CCOC(=O)C1CCN(C(=O)CSCc2nc(-c3ccc(OCC)cc3)oc2C)CC1 | 5.1* | 10 | 13 | 4 | 101 | -1.6 | -11 | ?
O=C(NCCCN1CCOCC1)c1cccs1 | 0.8 | 0 | -8 | 3 | 97 | 0 | nt | nt
Cc1ccc(NCc2nnc(SCC(=O)Nc3cccc(O)c3)n2CC2CCCO2)c(C)c1 (configuration not stated) | 1.1 | -5 | 9 | 22 | 100 | 0.63 | nt | nt
CN(C)S(=O)(=O)CC12CCC(CC1=O)C2(C)C (configuration not stated) | -0.031 | -1 | 21 | -6 | 84 | 0.28 | nt | nt
CCOC(=O)c1c(NC(=O)CC)sc(C(C)=O)c1C | -0.22 | -3 | 7 | -15 | 112 | -0.05 | nt | nt
COc1ccc(C2C3=C(CC(C)(C)CC3=O)Nc3c2c(=O)[nH]c(=O)n3Cc2ccccc2)cc1OC (configuration not stated) | 9.9* | -2 | 10 | ? | 90 | -1.1 | 28 | 8.1
Cn1c(C(=O)NCCCN2CCOCC2)cc2c(=O)n(C)c3ccccc3c21 | -0.37 | 8 | 10 | 0 | 89 | -0.34 | nt | nt
O=C1c2ccccc2C(=O)N1CCCc1nc2ccccc2c(=O)n1CCCn1ccnc1 | 1.3 | 1 | 13 | -30 | 99 | -1.2 | nt | nt
SMILES | M1 ag | Cdc25B inh | HEK293 NFkB inh | DUSP1 inh | Her2 expr inh | M1 antagonist | M1 ag confirm | M4 agonist ctr
CCCCCCc1cc2cc(-c3nnc(-c4ccccc4O)o3)c(=O)oc2cc1O | 317* | 13 | nt | 25 | 24 | 3.3* | 781* | 843*
O=C1CC(N2CCN(S(=O)(=O)c3cccc(C(F)(F)F)c3)CC2)C(=O)N1Cc1ccccc1 (configuration not stated) | 0.068 | -18 | 10 | 16 | 112 | -0.58 | nt | nt
Cc1nnc(N2C(=O)c3oc4ccccc4c(=O)c3C2c2ccco2)s1 (configuration not stated) | 3* | 0 | 3 | -6 | 111 | -0.25 | ? | -44
COc1ccc(OC)c(N/C(C)=C/C(=O)c2ccc(C)o2)c1 | 5.9* | -17 | 10 | 14 | 150 | 0 | ? | -43
CCOC(=O)C(Oc1ccc(=O)n(-c2ccccc2)n1)C(C)=O (configuration not stated) | -0.014 | -9 | 11 | 2 | 82 | 0.043 | nt | nt
COCCn1c(SCc2c(F)cccc2Cl)nc2c1c(=O)[nH]c(=O)n2C | 0.18 | 6 | nt | -28 | 111 | 0.024 | nt | nt
Cn1c(C(=O)O)c(CC(=O)Nc2ccc3c(c2)OCCO3)c2ccccc21 | 0.01 | 2 | 28 | -26 | 67 | 0.26 | nt | nt
Cc1ccc(-c2nc(CSCC(=O)NCCCN3CCOCC3)c(C)o2)cc1 | 1.2 | -13 | 11 | 16 | 97 | 1.3 | nt | nt
O=C(NCc1ccc(F)cc1)C1CCC(=O)N1C1CCCCC1 (configuration not stated) | 0.051 | -14 | 3 | -3 | 54 | -0.1 | nt | nt
CCn1c(=O)cc(SCC(=O)NCCCN2CCN(c3ccc(F)cc3)CC2)c2ccccc21 | -0.14 | -16 | 13 | 11 | 91 | -2 | nt | nt
O=c1c(-c2ccccc2)[n+]([O-])c2ccccc2n1O | 9.3* | 0 | 7 | -10 | 81 | -0.17 | 42 | 5.1
CC(=O)N1CCc2cc(S(=O)(=O)CCC(=O)Nc3c(C)n(C)n(-c4ccccc4)c3=O)ccc21 | 8.6* | 3 | -6 | -2 | 108 | -0.51 | ? | -32
COc1ccc(N2CCN(C(=O)CCCOc3cc(=O)n(C)c4ccccc34)CC2)cc1 | 1.6 | -9 | 20 | 30 | 91 | 0.6 | nt | nt
